A short description of data set [1]: Volume of distribution at steady state in C57BL/6J mouse at 1 mg/kg, po or 0.5 mg/kg, iv. The format is ADME, organism-based. The following applies: in vivo, read-out: Vdss. In short, it runs like this: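 C57BL/6J mice dosed 1 mg/kg po and 0.5 mg/kg iv, both in DMSO:PEG400:water (5:40:55, v/v/v).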
For a further data set, the target named is T1, Cytochrome P450 2B6 (Homo sapiens, UniProt P20813).
T1 sequence (P20813 whole entry): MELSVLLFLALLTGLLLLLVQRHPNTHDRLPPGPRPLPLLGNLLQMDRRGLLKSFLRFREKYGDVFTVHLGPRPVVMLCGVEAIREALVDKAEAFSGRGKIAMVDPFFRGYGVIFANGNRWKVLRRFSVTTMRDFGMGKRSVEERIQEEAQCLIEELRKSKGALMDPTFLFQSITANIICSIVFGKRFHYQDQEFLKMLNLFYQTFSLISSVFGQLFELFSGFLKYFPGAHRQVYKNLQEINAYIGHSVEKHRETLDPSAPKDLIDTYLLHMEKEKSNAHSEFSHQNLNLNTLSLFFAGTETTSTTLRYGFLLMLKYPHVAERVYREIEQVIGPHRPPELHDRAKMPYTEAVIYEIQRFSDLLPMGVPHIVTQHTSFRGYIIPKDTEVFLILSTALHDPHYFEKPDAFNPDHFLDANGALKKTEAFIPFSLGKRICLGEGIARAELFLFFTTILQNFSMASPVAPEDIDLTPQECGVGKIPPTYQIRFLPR
Nature of the data set: Inhibition of CYP2B6 (unknown origin). It is filed as ADME.

Another data set is filed under the species Rattus norvegicus. The conditions noted are these: Sprague-Dawley, dose 15.0 mg/kg.
A short description of data set [2]: In vivo inhibition of HIF-PHD2 in iv dosed C57BL/6 mouse assessed as minimum effective dose causing increase in serum erythropoietin levels measured after 4 hrs. It is filed as functional. The following applies: C57BL/6, iv, read-out: MED. In short, it runs like this: (§1)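 Mouse pharmacodynamic EPO assay (MoPED). Compound dosed iv; serum EPO measured 4 hr after dosing and reported in pg/mL. Minimum effective dose is the lowest dose giving EPO elevation.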

Data set [3] in a line: Volume of distribution at steady state in rhesus monkey at 1 mg/kg, po or 0.5 mg/kg, iv. The format is ADME, organism-based, Macaca mulatta. The conditions noted are these: in vivo, read-out: Vdss. In short, it runs like this:
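Dog and rhesus monkey dosed 1 mg/kg po and 0.5 mg/kg iv. The iv vehicle was PEG200:12%HPCD:water (30:12:58 v/v/v); the po vehicle was Imwitor:Tween (1:1 w/w). Clearance was measured in plasma. Protein binding was measured in 100% serum.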

Data set [4] can be described thus: Metabolic stability in rat liver microsomes assessed as metabolic turnover at 10 uM measured after 60 mins in presence of NADPH. The format is ADME, Microsome. The following applies: read-out: Drug metabolism. In short, it runs like this: (§2)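 Tritiated compound incubated with rat or monkey liver microsomes supplemented with NADPH; metabolic turnover monitored.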
In general terms: Liver microsomes are vesicles of endoplasmic reticulum, rich in cytochrome P450 enzymes.

Data set [5] can be described thus: Metabolic stability in monkey liver microsomes assessed as metabolic turnover at 10 uM measured after 60 mins in presence of NADPH. The conditions noted are these: rhesus monkey, read-out: Drug metabolism. It is filed as ADME, Macaca mulatta, Microsome. The gist of the method:
as §2

The next data set deals with Prolyl hydroxylase EGLN2 (Homo sapiens, UniProt Q96KS0). In words: Inhibition of FLAG-tagged full-length HIF-PHD1 (unknown origin) expressed in baculovirus infected Sf9 cells using 2-oxoglutarate and HIF1alpha biotinyl-DLDLEMLAPYIPMDDDFQL as peptide substrates preincubated for 30 mins followed by substrate addition and measured after 2 hrs by LANCE assay. (In general: Time-resolved FRET reads energy transfer from a long-lived donor to a nearby acceptor.)

The next data set addresses Prolyl hydroxylase EGLN3 (Homo sapiens, UniProt Q9H6Z9). In words: Inhibition of FLAG-tagged full-length HIF-PHD3 (unknown origin) expressed in baculovirus infected Sf9 cells using 2-oxoglutarate and HIF1alpha biotinyl-DLDLEMLAPYIPMDDDFQL as peptide substrates preincubated for 30 mins followed by substrate addition and measured after 2 hrs by LANCE assay.
Data set [6] has as its target Hypoxia-inducible factor 1-alpha inhibitor (Homo sapiens) (UniProt Q9NWT6). In words: Inhibition of FIH (unknown origin) using 2-oxoglutarate and biotinyl-SMDESGLPQLTSYDAEVNAPIQGSRNLLQGEELLR CAD peptide as substrate preincubated for 10 mins followed by substrate addition and measured after 1 hr by RapidFire Mass spectrometry.
A short description of data set [7]: Volume of distribution at steady state in rat at 2 mg/kg, po or 1 mg/kg, iv. The format is ADME, organism-based. The following applies: in vivo, read-out: Vdss.
Data set [8] can be described thus: In vivo inhibition of HIF-PHD2 in C57BL/6 mouse assessed as serum erythropoietin level at 15 mg/kg, iv measured after 4 hrs. It is filed as functional. The gist of the method: as §1
The nature of data set [9]: Drug metabolism in fasted bile-duct cannulated Sprague-Dawley rat bile assessed as oxidation of parent compound causing metabolite formation at 5 mg/kg, po using [3H]-labeled compound measured after 48 hrs. The conditions noted are these: in vivo. The format is ADME, organism-based.
Data set [10] is described as follows: Drug recovery in fasted bile-duct cannulated Sprague-Dawley rat feces assessed as metabolically unchanged parent compound by measuring radioactivity at 5 mg/kg, po using [3H]-labeled compound measured after 48 hrs. The format is ADME, organism-based. The conditions noted are these: in vivo.
In a further data set the target is T2, Cytochrome P450 2C8 (Homo sapiens, UniProt P10632).
T2 sequence (P10632 whole entry): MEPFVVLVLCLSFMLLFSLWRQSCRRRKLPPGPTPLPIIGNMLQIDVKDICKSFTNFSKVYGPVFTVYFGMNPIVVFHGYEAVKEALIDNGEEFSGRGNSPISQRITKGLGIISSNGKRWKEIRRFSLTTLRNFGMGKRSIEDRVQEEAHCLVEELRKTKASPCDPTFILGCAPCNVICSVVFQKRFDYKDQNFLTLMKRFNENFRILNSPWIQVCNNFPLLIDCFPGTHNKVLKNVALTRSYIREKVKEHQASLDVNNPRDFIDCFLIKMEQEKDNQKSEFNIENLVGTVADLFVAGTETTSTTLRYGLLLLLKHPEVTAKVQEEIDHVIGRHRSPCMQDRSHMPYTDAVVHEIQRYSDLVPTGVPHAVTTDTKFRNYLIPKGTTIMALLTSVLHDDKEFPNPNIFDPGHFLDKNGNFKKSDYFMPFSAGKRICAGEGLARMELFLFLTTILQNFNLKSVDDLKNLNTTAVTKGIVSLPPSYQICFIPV
In words: Reversible inhibition of CYP2C8 (unknown origin). The format is ADME.

Data set [11] is described as follows: Metabolic stability in human liver microsomes assessed as metabolic turnover at 10 uM measured after 60 mins in presence of NADPH. The format is ADME, Microsome. The conditions noted are these: read-out: Drug metabolism.
Data set [12] is described as follows: Cmax in rat at 2 mg/kg, po or 1 mg/kg, iv. The format is ADME, organism-based. Set-up: dose 2 mg/kg. The following applies: in vivo.
A short description of data set [13]: Drug recovery in fasted bile-duct cannulated Sprague-Dawley rat bile at 5 mg/kg, po using [3H]-labeled compound measured after 48 hrs. The format is ADME, organism-based. The following applies: in vivo.
A short description of data set [14]: Protein binding in rhesus monkey plasma assessed as unbound fraction at 1 mg/kg, po or 0.5 mg/kg, iv. It is filed as ADME, organism-based, Macaca mulatta. The conditions noted are these: read-out: PPB.
The nature of data set [15]: Half life in C57BL/6J mouse at 1 mg/kg, po or 0.5 mg/kg, iv. It is filed as ADME, organism-based. The following applies: in vivo. The gist of the method:
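Single-dose PK at 1 mg/kg po and 0.5 mg/kg iv. Mouse clearance is from blood; dog and rhesus clearance is from plasma. Mouse vehicle, both routes: DMSO:PEG400:water (5:40:55, v/v/v). Dog and monkey iv vehicle: PEG200:12%HPCD:water (30:12:58 v/v/v). Dog and monkey po vehicle: Imwitor:Tween (1:1 w/w).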

pIC50: −log10 of the molar value. Calls of active or inactive are those of the source.

Prolyl hydroxylase EGLN2, sequence (Q96KS0 whole entry): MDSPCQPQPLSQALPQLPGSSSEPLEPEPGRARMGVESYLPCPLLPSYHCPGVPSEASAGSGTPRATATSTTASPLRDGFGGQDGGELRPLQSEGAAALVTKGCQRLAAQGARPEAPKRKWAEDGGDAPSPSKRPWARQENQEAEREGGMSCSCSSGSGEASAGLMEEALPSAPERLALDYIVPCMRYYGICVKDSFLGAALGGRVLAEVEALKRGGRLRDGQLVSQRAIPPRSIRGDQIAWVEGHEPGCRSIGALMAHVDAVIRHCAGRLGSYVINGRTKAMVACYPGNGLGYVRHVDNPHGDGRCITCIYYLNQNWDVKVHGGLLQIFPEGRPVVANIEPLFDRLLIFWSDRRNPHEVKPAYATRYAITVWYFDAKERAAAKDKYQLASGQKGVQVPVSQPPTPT
Prolyl hydroxylase EGLN3, sequence (Q9H6Z9 whole entry): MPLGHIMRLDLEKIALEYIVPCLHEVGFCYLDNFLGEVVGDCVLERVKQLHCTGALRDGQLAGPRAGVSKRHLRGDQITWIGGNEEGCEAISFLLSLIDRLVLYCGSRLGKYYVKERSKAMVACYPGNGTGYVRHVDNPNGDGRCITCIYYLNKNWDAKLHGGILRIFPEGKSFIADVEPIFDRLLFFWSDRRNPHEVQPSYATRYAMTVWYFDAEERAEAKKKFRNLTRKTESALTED

Consider `COc1ccc(C(NC(=O)c2cnc(-c3cccnn3)nc2O)c2ccc(OC)cc2)cc1`, for which the Vd worked out at 0.13 L/kg in data set [1], 0.1 L/kg in [3] and 0.16 L/kg in data set [7]. For the same molecule, the negative-log IC50 (pIC50) (as a rule, the negative decadic logarithm of the IC50, by convention in mol/L) against Cytochrome P450 2B6 was below 4.22; at Prolyl hydroxylase EGLN2, 9.00; against Prolyl hydroxylase EGLN3, 7.85; in data set [6], 4.74; against Cytochrome P450 2C8, 5.80. Besides, the inhibition entry in the data set listed under Rattus norvegicus was “Active”. The minimal effective dose in [2] came to 1.5 mg/kg. Further, the metabolised at 1 h, 10 µM was below 10% in [4], below 10% in [5] and 34% in data set [11]. For the same molecule, the Activity in [8] came to 12000 pg/mL. The Drug metabolism entry in data set [9] is “Metabolite_Detected”. In addition, the results for the Drug recovery in [10] and in data set [13] were 90% and 12%, respectively. In addition, in [12], the concentration peaked (Cmax) at 11 µM. For the same molecule, the fraction unbound in data set [14] stood at 0.005. Moreover, in data set [15], the half-life (commonly the time needed for the level to fall by half in the phase considered) is 11 h.
